Assay outcomes as filed in PubChem BioAssay.
An excerpt weighted towards active compounds, which were near 3% of everything screened.
PfG6PD inh = PfG6PD (Plasmodium falciparum) enzyme inhibition. PfGluPho enzyme, NADPH resazurin-diaphorase fluorescence. inhibition, % at 20 µM. 0.78% of 350,000 active. AID 504690;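 active means inhibition reaching at least a set limit at 20 µM in the primary screen, cut at about 59% in these data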;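 further: 0% = DMSO wells with substrate and 100% = DMSO wells lacking glucose-6-phosphate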
MC4R ag barr = human MC4R agonism via beta-arrestin; P32245; U2OS MC4R beta-arrestin complementation, luminescence; percent of melanotan II response, DMSO zero; activation, % at 8.9 µM; 0.98% of 360,000 active; AID 540308;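 active means activation above a per-plate cutoff, the mean activation of sample wells on that plate plus 3 SD, cut at about 8% in these data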
Target sequence (P32245 whole entry, looked up): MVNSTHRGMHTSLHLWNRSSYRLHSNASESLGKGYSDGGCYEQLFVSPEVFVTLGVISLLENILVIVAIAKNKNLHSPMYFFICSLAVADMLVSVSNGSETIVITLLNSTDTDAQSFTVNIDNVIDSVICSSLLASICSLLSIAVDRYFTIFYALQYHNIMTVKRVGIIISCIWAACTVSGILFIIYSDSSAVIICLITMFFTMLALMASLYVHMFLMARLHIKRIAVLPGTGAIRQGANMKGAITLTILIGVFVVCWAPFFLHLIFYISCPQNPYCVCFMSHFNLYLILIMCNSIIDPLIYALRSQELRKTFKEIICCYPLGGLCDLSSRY
MC4R antagonist = blocks human MC4R cAMP signaling | AID 540295 | inhibition, % at 6.5 µM | P32245 | MC4R-expressing cells, MTII-stimulated cAMP, LANCE TR-FRET | 0.48% of 360,000 active;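 active means inhibition above its plate's cutoff, the mean of tested wells on that plate plus 3 SD, cut at about 29% in these data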;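 further: 0% = Melanotan II alone and 100% = Melanotan II plus saturating MCL0020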
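System: U2OS-MC4R stable cell line; Technique: Eu-cAMP/anti-cAMP TR-FRET, emission 671 nm; Repeats: single well per compound; Also added: Melanotan II; Dosing: one concentration, 6.5 µM nominal; Schedule: 30-min compound, 1-h challenge, 1-h detection, room temperature.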
B2AR ag = human beta-2 adrenergic receptor agonism by FAP | P07550 | Am2.2-beta2AR cells, FAP receptor internalization, flow cytometry | response, % (no concentration beside the values) | 0.43% of 340,000 active | AID 504454;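 active means response above a set limit, near 3 SD of response in nonfluorescent compounds, cut at about 42% in these data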
ABHD5-PLIN5 inh = ABHD5-PLIN5 protein interaction inhibition; Q00G26+Q8WTS1; Split G. princeps luciferase complementation, luminescence, 4 h; inhibition, % at 4 µM; 0.78% of 360,000 active; AID 602281;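 active means inhibition above the mean inhibition across every tested compound plus 3 SD, cut at about 22% in these data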;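 further: 0% = DMSO only wells and the 100% control is not disclosed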
* hit, by the source's call; / = no result given.

SMILES	PfG6PD inh	MC4R ag barr	MC4R antagonist	B2AR ag	ABHD5-PLIN5 inh
CCOc1ccc(-c2nn(-c3ccccc3)cc2/C=C2\SC(N)=NC2=O)cc1C	14	2	4	59*	8
Cc1ccc(C)c(OCCC(=O)N2CCN(S(=O)(=O)c3cc(C)ccc3C)CC2)c1	14	-2	1	-6	-2
Cc1cccc(N2CCN(C(=O)Cn3sc4nc(C)cc(C)c4c3=O)CC2C)c1 (centres undefined)	105*	1	3	29	82*
CSc1ccc(NC(=O)N2CC=C(n3c(=O)[nH]c4ccccc43)CC2)cc1	9	-3	-6	5	7
COc1cccc(/C=C/C(=O)OCC(=O)NC2CC2)c1OC	13	-2	7	-6	4
CCCN(C(=O)CSc1nnnn1-c1ccccc1OC)C1CCS(=O)(=O)C1 (centres undefined)	-1	-2	1	0	-9
CNC[C@@H](Cc1ccccc1)NC[C@@H](CC1CCCCC1)NCCCc1ccccc1	2	12*	1	26	13
O=C(O)CC(NC(=O)C(c1ccccc1)c1ccccc1)c1cccc([N+](=O)[O-])c1 (centres undefined)	-22	1	16	-3	-7
COc1ccc(-c2cccc(C(=O)Nc3ccc(C)cc3)c2)cc1	4	8.6*	1	0	-1
O=C(O)/C(=C\c1ccccc1)c1ccc2ccccc2c1	-12	-1	13	14	-4
Cc1cc(C)cc(N=Cc2ccc([N+](=O)[O-])s2)c1	62*	-2	-5	9	-4
CN(N=Cc1ccccc1)C(=S)Nc1ccccc1	2	-1	4	/	2
O=C(O)c1cc(N2N=C(C(F)(F)F)/C(=C/C=C/c3ccco3)C2=O)ccc1Cl	27	-2	-3	2	22*
CCOc1ccc(S(=O)(=O)NCc2ccccc2)cc1C(N)=O	42	-2	4	-3	2
CC(=O)N1/C(=C/c2ccc(N(C)C)cc2)C(=O)c2ccccc21	10	-4	-2	45*	19
CCOC(=O)C1=C(O)c2ccccc2C(=O)/C1=C\c1ccc(C)cc1	96*	2	25	-907	21
CC(=O)c1ccc2noc(-c3cccc(F)c3)c2c1	-22	-1	11	10	22*
CCCCc1ccc(NC(=S)Nc2ccc(Nc3ccc(OC)cc3)cc2)cc1	18	2	-22	56*	-7
Cc1cc(C)cc(NC(=O)Nc2ccc(-n3ccc(C(F)(F)F)n3)cc2)c1	4	8.8*	14	2	-10
CCC(CO)N=C1CC(C)(C)CC(=O)/C1=C(/O)CCCN1C(=O)c2ccccc2C1=O (centres undefined)	17	-2	1	-3	4
CC1C/C(=C/c2ccccn2)C(=O)/C(=C/c2ccccn2)C1 (centres undefined)	23	-3	1	17	76*
Cc1ccc2oc(-c3ccc(NC(=O)c4ccc5c(c4)OCO5)cc3)nc2c1	14	0	6	4	5
O=C(CCl)N(CCc1ccccc1)CCc1ccccc1	0	8.3*	5	16	5
CC(C)(C)C1C/C(=C/c2ccccn2)C(=O)/C(=C/c2ccccn2)C1 (centres undefined)	27	-1	19	85*	72*
O=[N+]([O-])c1cc(S(=O)(=O)N2CCCCCC2)ccc1F	-4	-2	-11	50*	4
SMILES	PfG6PD inh	MC4R ag barr	MC4R antagonist	B2AR ag	ABHD5-PLIN5 inh
COc1ccc(/C=C/c2cc(C(F)(F)F)[nH]c(=O)n2)cc1OC	-5	2	-7	5	22*
Cc1ccn2c(Nc3ccc4c(c3)OCO4)c(-c3ccccn3)nc2c1	53	1	2	-1	-10
O=C(Nc1ccccc1)c1ccc(-c2ccccc2Cl)o1	52	8.5*	3	12	-6
CC[C@@H]1C(c2ccc(F)cc2)=NN(c2ccc(Br)cc2)[C@H]1C(=O)N1CCOC1=O	26	9.6*	11	-5	-18
O=C(c1ccccc1)N1CCN(C(=S)NCc2ccco2)CC1	11	-1	18	-5	6
O=C(Nc1ccc2c(c1)OCO2)C1COc2ccccc2O1 (centres undefined)	6	-1	1	5	4
Cc1cccc(/C=C2/Sc3ccc(C(=O)NCCN4CCCC4)cc3NC2=O)c1	57	-3	-1	29	2
COc1ccccc1-c1nc(C#N)c(N2CCc3ccccc3C2)o1	11	2	9	-17	0
O=C(CCCc1c[nH]c2ccccc12)NCC1COc2ccccc2O1 (centres undefined)	9	-3	3	-5	3
CCOC(=O)c1c(SCCN2CCCC2)n(-c2ccccc2)c(=S)n(-c2ccccc2)c1=O	8	-1	22	53*	22*
O=C(NCc1ccco1)c1ccc2sc([C@@H]3O[C@H](CO)[C@@H](O)[C@H]3O)nc2c1	/	-2	-4	/	2
O=C(c1cccs1)c1no[n+]([O-])c1C(=O)c1cccs1	26	17*	5	32	-2
CN(C)C(=O)c1cccc(-c2cnc3c(NC=O)cc(-c4ccccc4N(C)C)cn23)c1	/	9.2*	-33	/	0
O=C(c1ccccc1)N1N=C(c2cccs2)CC1c1ccccc1O (centres undefined)	7	8.4*	-1	3	9
Clc1cccc(Cl)c1CSc1nnc(-c2ccncc2)s1	23	31*	7	7	8
CC(=O)c1cccc(OC(=O)Oc2cccc(C(C)=O)c2)c1	1	0	-5	-8	2
Cc1cc(C)cc(NC(=O)CSc2nc(CSc3ccc(Cl)cc3)cc(=O)[nH]2)c1	-18	8.6*	5	7	10
CN(Cc1ccccc1)C(=O)c1cn(C)c2ccc(S(=O)(=O)N3CCCC3)cc2c1=O	-14	1	15	11	-1
O=C1Nc2ccccc2C1Cc1ccccc1 (centres undefined)	30	-1	-8	4	4
CC1(C)CC(=O)C(C2C3=C(CC(C)(C)CC3=O)Oc3c(Br)cc(Br)cc32)=C(O)C1 (centres undefined)	-3	0	18	16	0
O=C(NCCc1ccc(Cl)cc1)C1CCC(CNc2nc(=S)[nH]c3ccccc23)CC1 (centres undefined)	6	16*	7	0	4
CC1CC(C)CN(S(=O)(=O)c2ccc(Cl)cc2)C1 (centres undefined)	-15	9.2*	8	4	-6
COc1ccc(-c2nc(C#N)c(N3CCc4ccccc4C3)o2)cc1OC	-1	12*	2	-4	11
Cc1ccc(NC(=S)N(CCCN2CCCC2)Cc2cccn2Cc2ccc(Cl)cc2)cc1Cl	1	-1	6	22	11
O=C(c1cc(-c2ccccc2Cl)on1)N1CCN(C(=O)c2ccco2)CC1	11	0	6	7	11
CCOc1ccc(Cl)cc1-c1cc(C(=O)NCCOC)[nH]n1	/	-1	-3	/	-5
CCN(Cc1ccccc1)C(=O)c1cc2c(OC)c(OC)c(OC)cc2[nH]1	1	-1	4	5	-14
